PubChem BioAssay
Calls of active or inactive are those of the source.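 Rule for the calls, unless noted: active = Her2 level under about 52% in both replicate screens, with viability over 70% of control (limit read from the data); inconclusive = Her2 under the limit in one screen only, or viability under 70%; inactive = Her2 level above the set limit.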

Tests used:
[1] = Her2 expression decrease, cell viability multiplex – SKBR3 breast tumor cells, AlphaScreen, ATP viability, primary screen (AID 461); settings: SKBR3 Her2 protein level, 18-24 h, measured here: SKBR3 viability, ATP luminescence, at 10 µM;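 for Her2 level: lower value means less Her2 protein in the cells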;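 for viability: percent of carrier control wells set as 100% viability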
[2] = biological target: Receptor tyrosine-protein kinase erbB-2 (Homo sapiens) (UniProt P04626); assay: as above; settings: 18-24 h, at 10 µM, stronger effect = lower value
Receptor tyrosine-protein kinase erbB-2 (Homo sapiens), sequence (P04626 whole entry, looked up): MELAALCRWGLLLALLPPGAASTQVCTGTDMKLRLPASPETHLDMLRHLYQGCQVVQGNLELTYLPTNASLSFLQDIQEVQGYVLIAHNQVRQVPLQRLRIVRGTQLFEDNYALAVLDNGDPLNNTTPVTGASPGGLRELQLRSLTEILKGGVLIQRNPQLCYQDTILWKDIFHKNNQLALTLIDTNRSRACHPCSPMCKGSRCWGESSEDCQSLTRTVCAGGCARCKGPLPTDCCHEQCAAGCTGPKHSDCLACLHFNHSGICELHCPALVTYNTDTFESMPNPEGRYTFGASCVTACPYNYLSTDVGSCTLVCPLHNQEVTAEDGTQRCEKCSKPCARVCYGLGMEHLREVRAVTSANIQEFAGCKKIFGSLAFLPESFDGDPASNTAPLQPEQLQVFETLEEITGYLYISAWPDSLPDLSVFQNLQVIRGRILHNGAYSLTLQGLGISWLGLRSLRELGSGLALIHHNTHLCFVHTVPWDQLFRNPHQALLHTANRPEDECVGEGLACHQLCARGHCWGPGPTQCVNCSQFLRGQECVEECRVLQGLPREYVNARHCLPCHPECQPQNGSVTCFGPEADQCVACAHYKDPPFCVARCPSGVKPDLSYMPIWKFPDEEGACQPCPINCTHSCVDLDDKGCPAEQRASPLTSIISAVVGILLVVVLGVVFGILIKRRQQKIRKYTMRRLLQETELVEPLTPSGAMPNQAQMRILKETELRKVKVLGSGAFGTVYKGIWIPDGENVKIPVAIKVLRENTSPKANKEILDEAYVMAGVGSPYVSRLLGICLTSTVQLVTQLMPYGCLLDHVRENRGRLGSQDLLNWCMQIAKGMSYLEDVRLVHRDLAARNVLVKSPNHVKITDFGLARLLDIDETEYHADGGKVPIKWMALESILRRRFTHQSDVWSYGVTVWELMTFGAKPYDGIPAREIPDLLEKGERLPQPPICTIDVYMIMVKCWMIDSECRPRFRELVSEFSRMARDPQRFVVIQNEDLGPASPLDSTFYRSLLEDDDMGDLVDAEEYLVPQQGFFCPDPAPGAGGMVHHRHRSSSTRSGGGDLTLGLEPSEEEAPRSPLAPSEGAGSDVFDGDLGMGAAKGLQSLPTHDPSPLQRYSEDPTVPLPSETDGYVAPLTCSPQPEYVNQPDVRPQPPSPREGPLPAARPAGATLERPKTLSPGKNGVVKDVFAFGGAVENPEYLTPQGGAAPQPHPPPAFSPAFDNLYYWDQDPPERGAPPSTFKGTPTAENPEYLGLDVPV

[3] = reduced viability of SK-BR-3 breast cancer cells – cell-based, 24 h, human, pilot screen (AID 572;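 active = viability at or below 10% of carrier control in both of two separate runs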;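 note: compound exposure lasted between 18 and 24 h rather than exactly 24 h; 100% = carrier-treated control wells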); settings: SK-BR-3 viability, CellTiter-Glo luminescence, at 10 µM, stronger effect = lower value
[4] = HUVEC growth inhibition – cell-based, human, primary screen (AID 575;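 active = viability at or below 30% in both replicate assays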;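 note: 100% = median of untreated cell wells with 0.1% DMSO on each plate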); settings: HUVEC proliferation, CellTiter-Glo luminescence, 72 h; at 10 µM; stronger effect = lower value
Outline: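 system = HUVEC primary cells | amount = 1250 cells/well | buffer or medium = supplemented EBM, 2% fetal bovine serum | dosing = single-point 10 µM, DMSO 0.1% final | times = 72 h compound incubation | detection = CTG luminescence | read-out = % viability relative to median vehicle-well signal on each plate | control set = vehicle and MePR control wells | format = collagen-coated 384-well format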

[5] = H69AR cell proliferation blockers – human, duplicate replicates, primary screen (AID 580;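 active = viability at or under a set limit in both replicates, limit being median viability minus 3 SD, cut at about 48% in these data, passing the limit was not always enough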;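 note: 100% = mean luminescence of untreated wells and 0% = no signal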); settings: H69AR lung tumor cells viability, ATP luminescence, 72 h; at 10 µM; stronger effect = lower value
[6] = MRP1 drug-resistance reversers in H69AR cells – cell-based, doxorubicin co-treatment, pilot screen (AID 601;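 active = viability loss from added drug above about 55%, and viability with drug at most 40%, in both replicates, limit read from the data, passing the limit was not always enough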); settings: CellTiter-Glo, 72 h, at 10 µM; for differential viability (reversal): stronger effect = higher value
[7] = yeast transport mutant growth inhibition pilot in 384-well plates, post-Golgi transport modulator project (AID 636; in the data active = inhibition above about 31%); settings: absorbance 615 nm, about 18 h, stronger effect = higher value
[8] = growth suppression of yeast trafficking mutant, preliminary HTS, modulators of trafficking downstream of Golgi apparatus project, 1536-format plate, OD 615 nm (AID 637; in the data active = inhibition above about 30%); settings: yeast transport mutant growth, absorbance 615 nm, 18 h; stronger effect = higher value
[9] = H69AR cells + 2 uM doxorubicin, measured here: viability with 2 uM doxorubicin, stronger effect = lower value
[10] = H69AR cells, compound alone cytotoxicity

SMILES | viability [1] [%] | Her2 level [2] | viability [3] | viability [4] | viability [5] | differential viability (reversal) ([6]; H69AR cells + 2 uM doxorubicin) | viability [6, 9] [%] | viability [6, 10] [%] | inhibition [7] | inhibition [8]
Cc1ccccc1CN1CCN(CC(=O)NCc2ccccc2)C1=O | 113 | 117% (inactive) | 113% (inactive) | 97.9% (inactive) | 89.9% (inactive) | 6.96% (inactive) | 83 | 89.9 | -5.32% (inactive) | 2.79% (inactive)
CC(C)(C)c1ccc(C(=O)Nc2cnccn2)cc1 | 79.5 | 114% (inactive) | 79.5% (inactive) | 98.1% (inactive) | 100% (inactive) | 18.8% (inactive) | 81.5 | 100 | -4.87% (inactive) | 0.67% (inactive)
CC(=O)NC(Cc1ccccc1)C(=O)NC1CCN(C(=O)c2cnccn2)CC1 (stereo not given) | 122 | 88% (inactive) | 122% (inactive) | 104% (inactive) | 96.2% (inactive) | 1.21% (inactive) | 95 | 96.2 | -4.86% (inactive) | 8.52% (inactive)
Cc1cccc(N2CCN(S(=O)(=O)c3ccc4c(c3)CCC(=O)N4)CC2C)c1 (stereo not given) | 110 | 95% (inactive) | 110% (inactive) | 84.7% (inactive) | 73.6% (inactive) | -10.3% (inactive) | 83.9 | 73.6 | -5.13% (inactive) | -2.18% (inactive)
CCn1nccc1C(=O)Nc1cc(Cl)ccc1Cl | 102 | 97.5% (inactive) | 102% (inactive) | 89.3% (inactive) | 112% (inactive) | 24.9% (inactive) | 86.7 | 112 | -5.66% (inactive) | -2% (inactive)
CN(C=C1C(=O)CC(C)(C)CC1=O)CCN1CCNCC1 | 120 | 102% (inactive) | 120% (inactive) | 90.3% (inactive) | 96% (inactive) | 10.2% (inactive) | 85.8 | 96 | -4.21% (inactive) | 2.13% (inactive)
CCC(C)c1ccc(NC(=O)c2cccnc2)cc1 (stereo not given) | 93 | 106% (inactive) | 93% (inactive) | 81.6% (inactive) | 92.5% (inactive) | 5.06% (inactive) | 87.4 | 92.5 | -0.54% (inactive) | -1.64% (inactive)
O=C(OCc1nnc(-c2ccc(Cl)cc2)o1)c1ccc(=O)n(Cc2ccccc2)n1 | 84.5 | 84.5% (inactive) | 84.5% (inactive) | 102% (inactive) | 95.1% (inactive) | 13.1% (inactive) | 82.1 | 95.1 | -4.81% (inactive) | -9% (inactive)
Cc1c(C(=O)NCc2ccccc2)oc2c1C(=O)CCC2 | 72 | 93.5% (inactive) | 72% (inactive) | 75.2% (inactive) | 99.2% (inactive) | 15.6% (inactive) | 83.6 | 99.2 | -4.87% (inactive) | 5.67% (inactive)
COc1ccc(NC(=O)Cn2nnc(-c3ccccc3N)n2)cc1OC | 106 | 108% (inactive) | 106% (inactive) | 94.4% (inactive) | 97.8% (inactive) | 4.44% (inactive) | 93.3 | 97.8 | -5.07% (inactive) | 10% (inactive)
COc1ccc(CNC(=O)CN(C(=O)c2ccc(CN3CCOCC3)o2)C2CCCC2)cc1 | 124 | 84.5% (inactive) | 124% (inactive) | 89% (inactive) | 93.1% (inactive) | 7.3% (inactive) | 85.8 | 93.1 | -1.87% (inactive) | 0.98% (inactive)
O=C(CN1CCOCC1)N1CCCc2c1c(=O)oc1ccc(OCc3ccccc3)cc21 | 82 | 99.5% (inactive) | 82% (inactive) | 94.8% (inactive) | 77.2% (inactive) | 4.61% (inactive) | 72.6 | 77.2 | -5.07% (inactive) | -4.1% (inactive)
CC1=C(C(=O)NC2CCCC(C)C2C)C2(CCCCC2)OC1=O (stereo not given) | 118 | 100% (inactive) | 118% (inactive) | 97.6% (inactive) | 95.8% (inactive) | 8.08% (inactive) | 87.7 | 95.8 | -0.27% (inactive) | 3.67% (inactive)
Cn1c(=O)c2c(nc(NCCc3ccccc3)n2CC(=O)NCCc2ccccc2)n(C)c1=O | 91 | 90.5% (inactive) | 91% (inactive) | 99.9% (inactive) | 79% (inactive) | 8.86% (inactive) | 70.2 | 79 | -1.05% (inactive) | 9.68% (inactive)
CCOC(=O)C1CCN(C(=O)COc2ccc(Cl)cc2Cl)CC1 | 109 | 98% (inactive) | 109% (inactive) | 101% (inactive) | 96.2% (inactive) | 10.2% (inactive) | 86.1 | 96.2 | -3.64% (inactive) | -6.35% (inactive)
N#Cc1c(N)c(C(=O)c2ccccc2)n2c1CCCC2 | 103 | 71% (inactive) | 103% (inactive) | 97.7% (inactive) | 93.1% (inactive) | -6.13% (inactive) | 99.2 | 93.1 | -8.92% (inactive) | -0.66% (inactive)

SMILES | viability [1] [%] | Her2 level [2] | viability [3] | viability [4] | viability [5] | differential viability (reversal) ([6]; H69AR cells + 2 uM doxorubicin) | viability [6, 9] [%] | viability [6, 10] [%] | inhibition [7] | inhibition [8]
CCN1CCCC1CNC(=O)CS(=O)(=O)Cc1nc(-c2ccccc2C)oc1C (stereo not given) | 97 | 92.5% (inactive) | 97% (inactive) | 83% (inactive) | 88.1% (inactive) | 0.015% (inactive) | 88.1 | 88.1 | -3.6% (inactive) | 1.64% (inactive)
COC(=O)C1C(=O)c2c([nH]c(C(=O)OCCOC(C)C)c2C)CC1C (stereo not given) | 100 | 111% (inactive) | 100% (inactive) | 97.8% (inactive) | 99.5% (inactive) | 7.92% (inactive) | 91.6 | 99.5 | -2.11% (inactive) | -11.5% (inactive)
CCC(=O)c1ccc(OC(=O)c2ccc(Br)o2)cc1 | 102 | 78.5% (inactive) | 102% (inactive) | 98% (inactive) | 108% (inactive) | 8.45% (inactive) | 99.9 | 108 | -4.67% (inactive) | 8.2% (inactive)
CCOC(=O)CSc1nc(C)c(C(=O)OCC)s1 | 89 | 93.5% (inactive) | 89% (inactive) | 105% (inactive) | 101% (inactive) | 3.4% (inactive) | 97.8 | 101 | 0.92% (inactive) | -4.68% (inactive)
COc1ccc(C(=O)N2CCSC2=S)cc1OC | 97.5 | 96% (inactive) | 97.5% (inactive) | 89.4% (inactive) | 82.1% (inactive) | -11.5% (inactive) | 93.6 | 82.1 | -2.21% (inactive) | -1.67% (inactive)
O=C(OCC(=O)c1c[nH]c2ccccc12)C1=COCCO1 | 96 | 76.5% (inactive) | 96% (inactive) | 100% (inactive) | 97.5% (inactive) | -2.48% (inactive) | 100 | 97.5 | -6.62% (inactive) | 6.17% (inactive)
O=C(c1ccc(Cl)cc1)N1CCCCC(Sc2nnc(-c3ccc4c(c3)OCO4)o2)C1=O (stereo not given) | 118 | 76% (inactive) | 118% (inactive) | 62% (inactive) | 88.5% (inactive) | -3.4% (inactive) | 91.9 | 88.5 | -6.49% (inactive) | 5.56% (inactive)
CCOC(=O)CSc1nc2ccccc2n2cnnc12 | 104 | 76.5% (inactive) | 104% (inactive) | 91.4% (inactive) | 83.9% (inactive) | 2.78% (inactive) | 81.1 | 83.9 | -5.54% (inactive) | -2% (inactive)
COc1ccccc1C1/C(=C(\O)c2c(C)nc3c(C)cccn23)C(=O)C(=O)N1CCCN(C)C (stereo not given) | 102 | 79.5% (inactive) | 102% (inactive) | 85.3% (inactive) | 102% (inactive) | 12.5% (inactive) | 89.2 | 102 | -7.43% (inactive) | 5.67% (inactive)
O=C(c1ccco1)N(Cc1cc2ccccc2[nH]c1=O)C1CCCCC1 | 98.5 | 103% (inactive) | 98.5% (inactive) | 91.7% (inactive) | 95% (inactive) | 12.9% (inactive) | 82.1 | 95 | 0.39% (inactive) | -6.35% (inactive)
O=C1CN=C(Nc2cccc(C(F)(F)F)c2)N1C1CCCC1 | 97 | 119% (inactive) | 97% (inactive) | 101% (inactive) | 82.5% (inactive) | -15.2% (inactive) | 97.7 | 82.5 | -3.33% (inactive) | -1.8% (inactive)
COc1cc(C2c3c(n[nH]c3C)C(=O)N2c2ccc(Br)cc2)ccc1O (stereo not given) | 95 | 62.5% (inactive) | 95% (inactive) | 73.9% (inactive) | 87.8% (inactive) | 5.68% (inactive) | 82.2 | 87.8 | -0.13% (inactive) | -1% (inactive)
O=C(NC1CCCC1)c1ccc(S(=O)(=O)N2CCCC2)cc1 | 107 | 120% (inactive) | 107% (inactive) | 103% (inactive) | 87.6% (inactive) | -7.37% (inactive) | 95 | 87.6 | -1.08% (inactive) | 0.83% (inactive)
CCOCCCNCC(=O)N1CCN(S(=O)(=O)c2ccc(C)cc2)CC1 | 90 | 99.5% (inactive) | 90% (inactive) | 96.2% (inactive) | 101% (inactive) | 12% (inactive) | 89.4 | 101 | -6.18% (inactive) | -1.45% (inactive)
Cc1ccccc1S(=O)(=O)Cc1ccc(C(=O)NCc2cccnc2)o1 | 93 | 83.5% (inactive) | 93% (inactive) | 97.8% (inactive) | 94.2% (inactive) | 6.61% (inactive) | 87.6 | 94.2 | -1.84% (inactive) | -2.91% (inactive)
CCN(CC)C(=O)CSc1nnc([C@@H](N)Cc2ccccc2)o1 | 82 | 106% (inactive) | 82% (inactive) | 98.5% (inactive) | 98.2% (inactive) | 3.4% (inactive) | 94.8 | 98.2 | -1.87% (inactive) | 35.4% (active)
